# Experiments:
# Staphylococcus aureus [1] = assay: Antimicrobial activity against linezolid-susceptible Staphylococcus aureus SA238 infected in human epidermal keratinocytes cells assessed as log reduction in bacterial count after 24 hrs; assay type: functional
# Method in brief: (§1)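 S. aureus was internalized by adherent nonphagocytic cells: Calu-3, HUVEC, keratinocytes on collagen-coated wells, osteoblasts, or rat embryo fibroblasts. Inoculum was 5 × 10^7 to 1 × 10^8 bacteria/ml with 2 h phagocytosis (HUVEC: 2 × 10^6/ml, 1 h). Cells were then exposed to graded drug concentrations for 24 h. CFU change versus the original inoculum was fitted sigmoidally for Emax and Cs.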
# Staphylococcus aureus [2] = assay: Bacteriostatic activity against linezolid-susceptible Staphylococcus aureus NRS384 infected in THP1 cells after 24 hrs; assay type: functional, THP-1
# Method in brief: (§2)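 Human THP-1 myelomonocytic (macrophage-like) cells infected with S. aureus, then exposed 24 h to a range of antibiotic concentrations. CFU change was measured against the initial inoculum. A sigmoidal dose-response curve was fitted to give Emin, Emax and EC50, and the apparent static concentration (Cs) was taken from the fit.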
# Staphylococcus aureus [3] = assay: Antimicrobial activity against linezolid-susceptible Staphylococcus aureus SA238 infected in THP1 cells assessed as log reduction in bacterial count after 24 hrs; assay type: functional, THP-1
# Method in brief: (§3)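 Bacteria were phagocytosed by human THP-1 macrophage-like cells, then exposed to a range of drug concentrations for a fixed time: 24 h for S. aureus, S. epidermidis and L. monocytogenes, 48 h for L. pneumophila. Change in CFU versus the initial inoculum was fitted with a sigmoidal curve to give Emin, Emax (relative maximal efficacy), EC50 and static concentration (Cs).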
# Legionella pneumophila = assay: Bacteriostatic activity against Legionella pneumophila ATCC 33153 infected in THP1 cells after 48hrs; assay type: functional, THP-1; method in brief: as §3
# THP-1 = assay: Ratio of drug level for cellular to extracellular region of Staphylococcus aureus infected human THP-1 cells at 4 mg/liter after 24 hrs; assay type: ADME, cell-based; details: thp-1, 24 h
# Method in brief: (§4)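 Cells were exposed to [14C]radezolid for 2 or 24 h. Cell-associated drug in lysates was measured by liquid scintillation counting (detection limit 0.003 mg/liter; linear 0.01–0.78 mg/liter). Content was normalised to cell protein (Lowry). It was converted to apparent cellular concentration at 5 μl per mg protein and expressed relative to the extracellular concentration.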
# Staphylococcus aureus [4] = assay: Antimicrobial activity against community acquired methicillin-resistant Staphylococcus aureus NRS384 after 24 hrs; assay type: functional; details: NRS384, 24 h
# Staphylococcus aureus [5] = assay: Bacteriostatic activity against linezolid-resistant Staphylococcus aureus SA238L infected in human epidermal keratinocytes cells after 24 hrs; assay type: functional
# Method in brief: (§5)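 Adherent nonphagocytic cells were infected at 5 × 10^7 to 1 × 10^8 bacteria/ml with 2 h phagocytosis. Cells used: Calu-3 bronchial epithelium grown in uncoated flasks, neonatal foreskin keratinocytes on collagen-coated wells, primary human osteoblasts, and primary rat embryo fibroblasts. Antibiotic was then given over a concentration range for 24 h. Cs came from a sigmoidal fit of CFU change.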
# Staphylococcus aureus [6] = assay: Antimicrobial activity against linezolid-resistant Staphylococcus aureus SA238L infected in human osteoblasts cells assessed as log reduction in bacterial count after 24 hrs; assay type: functional; method in brief: as §1
# Staphylococcus aureus [7] = assay: Bacteriostatic activity against linezolid-susceptible Staphylococcus aureus ATCC 25923 infected in THP1 cells after 24 hrs; assay type: functional, THP-1; method in brief: as §2
# Staphylococcus aureus [8] = assay: Bacteriostatic activity against linezolid-susceptible Staphylococcus aureus NRS18 infected in THP1 cells after 24 hrs; assay type: functional, THP-1; method in brief: as §2
# [9] = Ratio of drug level for cellular to extracellular region of Staphylococcus aureus infected rat fibroblast at 4 mg/liter after 24 hrs; assay type: ADME, cell-based; method in brief: as §4
# Staphylococcus aureus [10] = assay: Antimicrobial activity against linezolid-susceptible Staphylococcus aureus NRS384 infected in THP1 cells after 24 hrs; assay type: functional, organism-based; details: NRS384, THP-1, 24 h; method in brief: as §3
# Staphylococcus aureus [11] = assay: Antimicrobial activity against methicillin-susceptible Staphylococcus aureus SA040 after 24 hrs; assay type: functional; details: SA040, 24 h
# Staphylococcus aureus [12] = assay: Bacteriostatic activity against linezolid-susceptible Staphylococcus aureus SA238 infected in HUVEC cells after 24 hrs; assay type: functional
# Method in brief: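 HUVEC were grown in endothelial growth medium on gelatin-treated flasks. They were infected with 2 × 10^6 bacteria/ml for 1 h phagocytosis, then exposed 24 h to graded antibiotic concentrations. CFU change from the initial inoculum was fitted to a sigmoidal curve to obtain the static concentration (Cs).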
# [13] = Ratio of drug level for cellular to extracellular region of Staphylococcus aureus infected human Calu3 cells at 4 mg/liter after 2 hrs; assay type: ADME, cell-based; details: calu-3, 2 h; method in brief: as §4
# [14] = Ratio of drug level for cellular to extracellular region of Staphylococcus aureus infected human keratinocyte at 4 mg/liter after 2 hrs; assay type: ADME, cell-based; method in brief: as §4
# Listeria monocytogenes [15] = assay: Bacteriostatic activity against Listeria monocytogenes EGD infected in THP1 cells after 24 hrs; assay type: functional, THP-1; method in brief: as §3
# Staphylococcus aureus [16] = assay: Antimicrobial activity against linezolid-susceptible Staphylococcus aureus SA238 infected in human osteoblasts cells assessed as log reduction in bacterial count after 24 hrs; assay type: functional; method in brief: as §1
# Staphylococcus aureus [17] = assay: Antimicrobial activity against linezolid resistant methicillin-susceptible Staphylococcus aureus SA040L after 24 hrs; assay type: functional
# Staphylococcus aureus [18] = assay: Bacteriostatic activity against linezolid-susceptible Staphylococcus aureus SA238 infected in THP1 cells at pH 5.5 after 24 hrs; assay type: functional, THP-1
# Staphylococcus aureus [19] = assay: Bacteriostatic activity against linezolid-resistant Staphylococcus aureus SA238L infected in rat fibroblast cells after 24 hrs; assay type: functional; method in brief: as §5
# Staphylococcus aureus [20] = assay: Bacteriostatic activity against linezolid-susceptible Staphylococcus aureus SA238 infected in human epidermal keratinocytes cells after 24 hrs; assay type: functional; method in brief: as §5
# Staphylococcus aureus [21] = assay: Antimicrobial activity against linezolid-susceptible Staphylococcus aureus NRS18 infected in THP1 cells assessed as log reduction in bacterial count after 24 hrs; assay type: functional, THP-1; method in brief: as §3
# Staphylococcus aureus [22] = assay: Bacteriostatic activity against linezolid-susceptible Staphylococcus aureus SA238 infected in Calu-3 cells after 24 hrs; assay type: functional; method in brief: as §5
# HUVEC [23] = assay: Ratio of drug level for cellular to extracellular region of Staphylococcus aureus infected HUVEC cells at 4 mg/liter after 24 hrs; assay type: ADME, cell-based; details: human; method in brief: as §4
# [24] = Ratio of drug level for cellular to extracellular region of Staphylococcus aureus infected human osteoblast at 4 mg/liter after 24 hrs; assay type: ADME, cell-based; method in brief: as §4
# Staphylococcus aureus [25] = assay: Antimicrobial activity against linezolid-susceptible Staphylococcus aureus NRS384 infected in THP1 cells assessed as log reduction in bacterial count after 24 hrs; assay type: functional, THP-1; method in brief: as §3
# Staphylococcus aureus [26] = assay: Antimicrobial activity against linezolid-susceptible Staphylococcus aureus ATCC 33591 infected in THP1 cells assessed as log reduction in bacterial count after 24 hrs; assay type: functional, THP-1; method in brief: as §3
# Staphylococcus aureus [27] = assay: Antimicrobial activity against linezolid-susceptible Staphylococcus aureus SA040 infected in THP1 cells assessed as log reduction in bacterial count after 24 hrs; assay type: functional, THP-1; method in brief: as §3
# Listeria monocytogenes [28] = assay: Antimicrobial activity against Listeria monocytogenes infected in THP1 cells after 24 hrs; assay type: functional, organism-based; details: THP-1, 24 h; method in brief: as §3
# [29] = Ratio of drug level for cellular to extracellular region of Staphylococcus aureus infected human keratinocyte at 4 mg/liter after 24 hrs; assay type: ADME, cell-based; method in brief: as §4
# Staphylococcus aureus [30] = assay: Antimicrobial activity against linezolid-susceptible Staphylococcus aureus SA238 infected in THP-1 cells at pH 5.5 after 24 hrs; assay type: functional, organism-based; details: SA238, THP-1, 24 h
# HUVEC [31] = assay: Ratio of drug level for cellular to extracellular region of Staphylococcus aureus infected HUVEC cells at 4 mg/liter after 2 hrs; assay type: ADME, cell-based; details: human; method in brief: as §4
# Staphylococcus aureus [32] = assay: Antimicrobial activity against linezolid-resistant Staphylococcus aureus SA238L infected in Calu-3 cells assessed as log reduction in bacterial count after 24 hrs; assay type: functional; method in brief: as §1
# Staphylococcus aureus [33] = assay: Bacteriostatic activity against linezolid-susceptible Staphylococcus aureus SA238 infected in THP1 cells after 24 hrs; assay type: functional, THP-1; method in brief: as §2
compound,measurement,setting,value
CC(=O)NC[C@H]1CN(c2ccc(-c3ccc(CNCc4cnn[nH]4)cc3)c(F)c2)C(=O)O1 [RADEZOLID],log10cfu,Staphylococcus aureus [1],0.6
same,Activity,Staphylococcus aureus [2],0.32 mg/L
same,log10cfu,Staphylococcus aureus [3],-0.79
same,Activity,Legionella pneumophila,0.36 mg/L
same,Ratio,THP-1,9.8
same,MIC,Staphylococcus aureus [4],0.5 µg/mL
same,Activity,Staphylococcus aureus [5],0.6 mg/L
same,log10cfu,Staphylococcus aureus [6],0.6
same,Activity,Staphylococcus aureus [7],0.91 mg/L
same,Activity,Staphylococcus aureus [8],0.28 mg/L
same,Ratio,[9],10.9
same,EC50,Staphylococcus aureus [10],0.07 µg/mL
same,MIC,Staphylococcus aureus [11],1 µg/mL
same,Activity,Staphylococcus aureus [12],0.6 mg/L
same,Ratio,[13],8.5
same,Ratio,[14],12.6
same,Activity,Listeria monocytogenes [15],0.43 mg/L
same,log10cfu,Staphylococcus aureus [16],0.6
same,MIC,Staphylococcus aureus [17],2 µg/mL
same,Activity,Staphylococcus aureus [18],0.06 mg/L
same,Activity,Staphylococcus aureus [19],0.6 mg/L
same,Activity,Staphylococcus aureus [20],0.6 mg/L
same,log10cfu,Staphylococcus aureus [21],-1
same,Activity,Staphylococcus aureus [22],0.6 mg/L
same,Ratio,HUVEC [23],10.5
same,Ratio,[24],9.7
same,log10cfu,Staphylococcus aureus [25],-0.61
same,log10cfu,Staphylococcus aureus [26],-0.56
same,log10cfu,Staphylococcus aureus [27],-0.96
same,EC50,Listeria monocytogenes [28],0.04 µg/mL
same,Ratio,[29],16.1
same,EC50,Staphylococcus aureus [30],0.02 µg/mL
same,Ratio,HUVEC [31],9.5
same,log10cfu,Staphylococcus aureus [32],0.6
same,Activity,Staphylococcus aureus [33],0.56 mg/L
